# In the library only some 2.4% were active in any assay of this set; here they are far more common.
# MPTP inh: mitochondrial permeability transition pore inhibitors, primary screen, biochemical, isolated mouse mitochondria, absorbance; Ca2+ swelling absorbance, 30 min; inhibition, % at 10 µM; actives 1.4% (n = 360,000);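 active = inhibition of 50% or more, scaled per plate between neutral and stimulator controls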;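 also: 0% = DMSO wells given calcium and 100% = 1 mM EGTA wells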
# aDG glyco up: activators of alpha-DG glycosylation, primary screen, uHTS, Pro5-aDG cells, AlphaScreen; alpha-DG glycosylation AlphaScreen (IIH6); 0% Pro5, 100% B10-LARGE cell signal; AID 624168, 2012; actives 0.22% (n = 360,000); activation, % at 10 µM;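 active = activation of at least 8% versus controls, or a plate z-score of at least 8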;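 also: Pro5 are CHO cells carrying HIG-tagged alpha-DG that lacks glycosylation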
# Jurkat NFkB inh: inhibitors of induced NF-kB luciferase reporter, primary screen, TCR NF-kB activation inhibitor project, cell-based, luminescence, uHTS. actives 0.53% (n = 330,000). Jurkat, PMA/ionomycin-induced NF-kB luciferase reporter. inhibition, % at 4 µM; in the data active = inhibition above about 50%
# NR2E3 ag-1: NR2E3 agonists in two-hybrid cells, primary screen, cell-based, luminescence, CHO-S, Gal4-NCOR/VP16-NR2E3; Photoreceptor-specific nuclear receptor (Homo sapiens), Q9Y5X4; luciferase; inhibition of corepressor binding, % at 3.98 µM; actives 0.35% (n = 360,000); AID 602229, 2012;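 active = inhibition above the mean of all tested compounds plus 3 SD, cut at about 70% in these data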;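 also: 0% = DMSO with NR2E3 transfected cells and 100% = cells lacking NR2E3 construct; higher means lower luciferase signal from less NR2E3 corepressor binding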
# Target sequence (Q9Y5X4 whole entry, looked up, the tested form may be a part): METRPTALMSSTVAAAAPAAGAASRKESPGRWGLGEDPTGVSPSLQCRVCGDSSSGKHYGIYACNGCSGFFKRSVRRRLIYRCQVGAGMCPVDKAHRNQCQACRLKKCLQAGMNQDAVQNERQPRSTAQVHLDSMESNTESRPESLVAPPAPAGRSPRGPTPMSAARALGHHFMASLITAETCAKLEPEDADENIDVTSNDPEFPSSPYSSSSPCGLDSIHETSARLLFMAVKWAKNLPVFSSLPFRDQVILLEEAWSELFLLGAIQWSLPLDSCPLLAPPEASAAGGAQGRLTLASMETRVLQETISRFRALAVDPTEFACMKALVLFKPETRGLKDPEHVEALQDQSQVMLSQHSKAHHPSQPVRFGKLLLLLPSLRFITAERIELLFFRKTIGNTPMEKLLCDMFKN
# NR2E3 ag-2: inhibitors of NR2E3-RetCOR corepressor binding, primary screen, NR2E3 agonist project, biochemical, TR-FRET, GST-NR2E3, biotin-RetCOR; Photoreceptor-specific nuclear receptor (Homo sapiens), Q9Y5X4; 1536-well; inhibition of corepressor binding, % at 4.78 µM; actives 0.12% (n = 320,000); AID 2300, 2010;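 active = percent inhibition above the cutoff of mean plus 3 SD of all tested compounds, set per screening campaign, cut at about 20% in these data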;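 also: 0% = DMSO wells and 100% = biotin wells as full block of FRET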
#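 Material: NR2E3–RetCOR corepressor complex / Incubation: Compound–protein incubation for 5 h at 4 °C / Dosing: compound at 4.8 µM, single dose / Detection: time-resolved FRET / Benchmarks: high control biotin, low control 0.6% DMSO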
# 697 NFkB inh: inhibitors of PMA/ionomycin-induced NF-kB reporter, 697 cells, primary screen, B-cell NF-kB inhibitor project, cell-based, luminescence, uHTS; 697 B-cell NF-kB luciferase reporter, 16 h; inhibition, % at 4 µM; actives 0.33% (n = 330,000); AID 435022, 2010; in the data active = inhibition above about 35%
# NR2E3 ag confirm: NR2E3 agonist confirmation in cells, cell-based, luminescence, CHO-S two-hybrid; shares compounds with NR2E3 ag-1; CHO-S mammalian two-hybrid NR2E3-NCOR, luciferase luminescence; AID 624378, 2012; actives 51% (n = 2,300); inhibition, % at 3.98 µM;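 active = average inhibition above a cutoff equal to the mean inhibition of all tested compounds plus one SD, cut at about 70% in these data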;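 also: 0% = DMSO in NR2E3 cells and 100% = DMSO in cells lacking NR2E3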
# GAL4-VP16 luc: GAL4-VP16 reporter modulators, confirmation, counter-screen for NR2E3 agonist project, cell-based, luminescence, CHO-S, high throughput. shares compounds with NR2E3 ag-1. CHO-S GAL4-VP16 luciferase reporter. inhibition, % at 3.98 µM. actives 29% (n = 2,300). AID 624379, 2012;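 active = mean inhibition above a cutoff equal to the average over all tested compounds plus one standard deviation, cut at about 70% in these data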;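 also: luciferase from a UAS reporter driven by GAL4-VP16 transactivation; 0% = DMSO with VP16-transfected cells and 100% = DMSO with cells lacking VP16; higher means less reporter light so more repression of VP16 activity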
# Rh123 counter: fluorescence retest of MPTP screen hits in isolated mitochondria, single concentration. shares compounds with MPTP inh. membrane potential, Rhodamine 123 fluorescence. inhibition, % at 10 µM. actives 78% (n = 5,000); in the data active = inhibition above about 22%;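 also: 0% = DMSO vehicle and 100% = positive control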
# The depositor's hits bear a star; / = not tested or not shown.
SMILES,MPTP inh,aDG glyco up,Jurkat NFkB inh,NR2E3 ag-1,NR2E3 ag-2,697 NFkB inh,NR2E3 ag confirm,GAL4-VP16 luc,Rh123 counter
Cc1ccc(OCc2cc(C(=O)N3CCCCCCC3)no2)cc1C,0,0,-32,-65,4,-14,/,/,/
COc1cc(OC)cc(C(=O)NNC(=O)c2ccccn2)c1,-1,1,-11,4,1,-12,/,/,/
COc1ccc(-c2ccc(C(=O)NCc3ccncc3)c3occc23)c(C)c1,92*,5,/,82*,/,/,95*,82*,112*
CCOC(=O)Cc1c(C)nc2c(-c3cccc(Br)c3)c[nH]n2c1=O,0,0,-7,64,-2,-2,47,38,/
O=c1cc(O)c(-c2ccc(Cl)cc2)c(Cl)[nH]1,2,0,10,9,4,17,/,/,/
Fc1ccc(NC(=S)Nc2cccc3ccccc23)cc1,17,0,-57,-113,-2,-96,/,/,/
CCN(CC(=O)NCc1ccc(F)cc1)C(=O)C1CC1C (stereo unspecified),-2,0,9,-11,5,-18,/,/,/
COc1ccc(NC(=O)C2Cc3c(-c4ccccc4)ccnc3O2)cc1OC (stereo unspecified),59*,1,/,78*,/,/,80*,71*,85*
COc1ccc(-c2nn(-c3ccccc3)cc2/C=N/O)cc1OC,1,0,-9,60,-2,23,38,11,/
CC1(C(=O)Nc2ccc3c(c2)OCCO3)CCN1C(=O)Cc1ccc(-c2ccccc2)cc1 (stereo unspecified),1,1,/,57,/,/,56,45,/
O=C(COC(=O)CNC(=O)c1ccccc1F)NCCC1=CCCCC1,-1,0,-13,12,0,1,/,/,/
O=C(NCc1cccnc1)/C(=C\c1ccc(-c2cccc(Cl)c2)o1)S(=O)(=O)c1ccccc1,15,0,/,91*,2,/,63,-24,/
Cc1sc2ncnc(NCC(O)c3ccc([N+](=O)[O-])cc3)c2c1C (stereo unspecified),92*,1,47,105*,7,9,95*,76*,91*
O=S(=O)(c1cccs1)N1CCN(CC(O)COc2cc(Cl)ccc2Cl)CC1 (stereo unspecified),87*,2,19,89*,-2,-9,96*,78*,91*
O=[N+]([O-])c1ccc(OCCO)c(P(=O)(c2ccccc2)c2ccccc2)c1,0,0,13,18,-2,7,/,/,/
CCCCOc1ccc(S(=O)(=O)Nc2cccnc2)cc1,72*,0,-8,94*,3,-22,90*,74*,59*
CCCCCCCC[n+]1cccc(C(=O)N(CC)CC)c1,0,0,-2,-5,2,11,/,/,/
Cc1ccc(SCCNC(=S)Nc2cc(C)cc(C)c2)cc1,2,0,-3,55,0,28,19,29,/
CC1(C(=O)Nc2cccc(C#N)c2)CCN1C(=O)Cc1ccc(-c2ccccc2)cc1 (stereo unspecified),92*,3,/,91*,/,/,98*,90*,85*
O=C(CC(Nc1ccc(Cl)cc1Cl)C(=O)O)c1ccccc1 (stereo unspecified),2,0,-53,59,2,-85,40,26,/
Cc1ccc(S(=O)(=O)N2CCC(=O)N(CCOCc3ccc(C(F)(F)F)cc3)CC2)cc1,78*,4,27,81*,2,-24,88*,71*,99*
COc1ccc(CNCCc2ccc(Cl)cc2)cc1OCc1ccccc1,86*,2.7*,14,48,-1,-10,82*,71*,84*
Oc1ccc(CCNc2ncnc3ccc(Cl)cc23)cc1,95*,2,38,91*,1,-21,93*,87*,97*
CC1Cc2ccccc2N1C(=S)NC(=O)c1ccc(Cl)cc1Cl (stereo unspecified),5,0,-2,78*,2,-7,28,26,/
O=C(COC(=O)/C=C/C(=O)N1CCN(c2ccccc2)CC1)NC(c1ccccc1)c1ccccc1,2,0,3,-23,1,12,/,/,/
SMILES,MPTP inh,aDG glyco up,Jurkat NFkB inh,NR2E3 ag-1,NR2E3 ag-2,697 NFkB inh,NR2E3 ag confirm,GAL4-VP16 luc,Rh123 counter
Cc1cc(NNC(=O)c2cccc(C(F)(F)F)c2)nc2c1c(C)nn2C,86*,3,23,53,4,-26,87*,68,41*
CCC(Sc1nc(N)c(NC(=O)c2ccco2)c(=O)[nH]1)C(=O)O (stereo unspecified),-2,0,0,-2,0,22,/,/,/
O=C(Nc1ccc(OCC(F)(F)C(F)F)c(C(F)(F)F)c1)c1ccc(Cl)cc1,91*,1,7,90*,-2,6,12,48,84*
COc1cc(OC)c(/C=N/NC(=O)c2ccncc2)cc1Br,-1,0,19,-15,1,14,/,/,/
CCOC(=O)N1CCN(C(=O)c2oc3ccc(S(=O)(=O)N4CCCCC4)cc3c2C)CC1,2,0,1,20,-2,3,/,/,/
CCN(CC)c1ccc(C(=C2C=CC(=[N+](CC)CC)C=C2)c2ccc(N(CC)CC)cc2)cc1,137*,-2,/,101*,/,/,99*,92*,74*
CCCCOC(=O)c1[nH]c2c(c1C)C(=O)CC(c1cc(OC)c(OC)c(OC)c1)C2 (stereo unspecified),70*,2,36,89*,1,19,84*,61,90*
COc1ccc2[nH]c3c(c2c1)CCN1C(=O)C(CC(=O)NCc2ccco2)C[C@H](C(=O)N2CCOCC2)[C@@]31C (stereo partly specified),0,0,/,0,/,4,/,/,/
